Screening data: PubChem, several laboratories
Only some compounds are listed: those with a hit (about 6.6% of all), similar ones and a draw of the others.
JNK3 blocker = blocks human JNK3 kinase activity | purified JNK3 kinase activity, HTS | AID 746 | inhibition, % at 8 µM | 60,000 compounds, 0.61% hits | P53779; in the data active = inhibition above about 17%;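 also: 0% = DMSO and 100% = reference inhibitor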
HEK293 NFkB inh = inhibitors of the PMA/ionomycin-induced NF-kB reporter in HEK293 cells; HEK-293 NF-kB luciferase reporter, luminescence; inhibition, % at 3 µM; 62,000 compounds, 0.21% hits;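 active = inhibition above the mean of all tested compounds plus 3 SD, cut at about 40% in these data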;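 also: 0% = stimulated DMSO wells and 100% = 10 µM reference inhibitor 5653914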
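Material: HEK-293 cells with stable firefly luciferase reporter driven by four HIV NF-kB elements / Also added: PMA plus ionomycin mix as NF-kB-activating stimulus / Compound dosing: 3 µM once, 0.30% DMSO / Times: 1 h pretreatment, 16 h stimulation, 37 °C / Signal: luminescence / Evaluation: per-plate % inhibition versus controls / Benchmarks: DMSO and 10 µM reference inhibitor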
Her2 expr inh = Her2 kinase expression inhibition; SKBR-3 HER2 protein level, AlphaScreen, 18-24 h; stronger effect = lower value; HER2 level % of control, % at 10 µM; 65,000 compounds, 0.69% hits; AID 645;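 active = HER2 level under 5% of the carrier-only control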;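 also: 100% = DMSO carrier and 0% = 500 nM PU-H71 HSP90 inhibitor; lower value means stronger loss of Her2 protein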
Target sequence (P04626 whole entry, looked up): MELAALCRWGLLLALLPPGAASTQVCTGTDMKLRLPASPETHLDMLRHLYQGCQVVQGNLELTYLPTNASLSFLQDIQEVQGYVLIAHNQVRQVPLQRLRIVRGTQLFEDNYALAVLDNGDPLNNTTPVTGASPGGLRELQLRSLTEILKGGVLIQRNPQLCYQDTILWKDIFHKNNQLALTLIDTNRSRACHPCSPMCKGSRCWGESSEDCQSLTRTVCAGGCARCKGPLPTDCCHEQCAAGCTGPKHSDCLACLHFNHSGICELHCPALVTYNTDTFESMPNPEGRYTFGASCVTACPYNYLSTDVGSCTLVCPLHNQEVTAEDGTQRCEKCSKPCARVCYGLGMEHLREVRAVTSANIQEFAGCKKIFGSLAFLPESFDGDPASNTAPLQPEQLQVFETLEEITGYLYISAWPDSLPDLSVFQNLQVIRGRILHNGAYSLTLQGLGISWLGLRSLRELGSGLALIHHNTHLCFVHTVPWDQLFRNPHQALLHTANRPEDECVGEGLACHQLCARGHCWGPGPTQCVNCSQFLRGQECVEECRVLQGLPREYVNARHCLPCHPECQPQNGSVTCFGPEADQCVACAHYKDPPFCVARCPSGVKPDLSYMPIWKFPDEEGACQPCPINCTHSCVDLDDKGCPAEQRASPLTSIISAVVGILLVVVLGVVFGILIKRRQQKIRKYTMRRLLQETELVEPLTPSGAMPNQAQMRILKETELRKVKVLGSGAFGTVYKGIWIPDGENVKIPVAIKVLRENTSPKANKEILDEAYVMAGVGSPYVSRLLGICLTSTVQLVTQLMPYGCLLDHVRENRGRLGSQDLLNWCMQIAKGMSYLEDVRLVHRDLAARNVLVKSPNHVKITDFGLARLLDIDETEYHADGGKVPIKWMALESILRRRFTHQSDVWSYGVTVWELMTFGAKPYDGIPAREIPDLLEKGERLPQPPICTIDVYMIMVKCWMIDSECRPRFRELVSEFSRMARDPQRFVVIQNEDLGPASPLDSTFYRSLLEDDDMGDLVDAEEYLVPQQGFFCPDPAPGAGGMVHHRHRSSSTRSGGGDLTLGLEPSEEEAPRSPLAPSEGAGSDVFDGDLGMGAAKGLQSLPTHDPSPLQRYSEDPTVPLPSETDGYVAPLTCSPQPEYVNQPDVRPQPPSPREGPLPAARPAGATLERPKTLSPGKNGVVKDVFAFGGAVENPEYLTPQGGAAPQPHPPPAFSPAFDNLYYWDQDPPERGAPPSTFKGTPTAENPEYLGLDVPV
BAP1 inh = human BAP1 deubiquitinase inhibition; Q92560; recombinant BAP1, Ub-AMC hydrolysis fluorescence kinetic; stronger effect = lower value; calls only at 20 µM; 72,000 compounds, 0.48% hits; AID 436;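 active = activity remaining at or below 50% of control, provided the compound also passes the data quality filters; inactive = the rest, including low values that fail the filters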;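 also: 100% = DMSO wells rate and 0% = substrate alone blank rate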
M1 antagonist = blocks the rat M1 muscarinic receptor response to acetylcholine; P08482; CHO-M1 cells, Fluo-4 calcium, ACh EC80 antagonist mode; stronger effect = lower value; B-score at 10 µM; 64,000 compounds, 3.4% hits;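 active = calcium fluorescence response, raw or row-and-column corrected B-score, differing from the plate sample mean either way at a set confidence level, mostly lower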
M1 ag = activates the M1 muscarinic receptor; CHO-M1 cells, Fluo-4 calcium fluorescence, agonist mode; stronger effect = higher value; B-score at 10 µM; 64,000 compounds, 3% hits;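 active = fluorescence rise, raw or as B-score row- and column-corrected plate score, outside the 99.7% band of its plate's samples, either direction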
M1 antag conf = M1 muscarinic receptor (rat) antagonism, confirmed; shares compounds with M1 antagonist; AID 677; 1,700 compounds, 43% hits; CHO-M1 cells, Fluo-4 calcium, ACh EC80 antagonism; stronger effect = lower value; calcium response (max-min fluorescence) at 10 µM;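 active = calcium response below the same-plate mean of wells given acetylcholine alone at its 80%-effect dose, minus 3 SD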;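 also: raw fluorescence intensity difference in arbitrary instrument units and not normalized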
mGluR4 antag = acts on human mGluR4 in M1 antagonist selectivity test | shares compounds with M1 antagonist | CHO-mGluR4 calcium flux, Fluo-4 fluorescence, glutamate EC80; stronger effect = lower value | fluorescence response (max-min) at 10 µM | 1,700 compounds, 0.9% hits;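 active = fluorescence response below the plate's average for near-maximal glutamate wells, less 3 SD of those wells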;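 also: raw unnormalized fluorescence span taken in the window right after glutamate addition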
* = called active by the depositor.

Results for CCCn1cnc2cc(NCc3cccc(OC)c3)ccc21 ?
JNK3 blocker: -11; HEK293 NFkB inh: 9; Her2 expr inh: 124; BAP1 inh: inactive; M1 antagonist: -2.4*; M1 ag: -0.17; M1 antag conf: 397*; mGluR4 antag: 189

Results for Cc1ccc(S(=O)(=O)N2CCOCC2)cc1C(=O)Nc1nc(-c2cccnc2)cs1 ?
HEK293 NFkB inh: 21; Her2 expr inh: 95; BAP1 inh: inactive; M1 antagonist: 0.88; M1 ag: 0.21

How did CCCCOc1ccc(CN2CCCCC2)cc1 do in these assays?
JNK3 blocker: 0; HEK293 NFkB inh: 3; Her2 expr inh: 110; BAP1 inh: inactive; M1 antagonist: -5.1*; M1 ag: -0.26; M1 antag conf: 283*; mGluR4 antag: 262

How did O=C1c2ccccc2C(=O)N1C1C(=O)N(c2cccc(C(F)(F)F)c2)C1c1ccc(F)cc1 (configuration not stated) do in these assays?
BAP1 inh: inactive

Results for CC(C)CCNC(=O)Cn1c(=O)oc2cc(S(=O)(=O)N3CCc4ccccc43)ccc21 ?
JNK3 blocker: -1; HEK293 NFkB inh: 11; Her2 expr inh: 81; BAP1 inh: inactive; M1 antagonist: -4.5*; M1 ag: -0.89; M1 antag conf: 478*; mGluR4 antag: 201

What do the screens show for `Cc1cc(Cl)ccc1OCCCC(=O)NC1CCN(C)CC1`?
JNK3 blocker: 3; HEK293 NFkB inh: 15; Her2 expr inh: 96; BAP1 inh: inactive; M1 antagonist: -2.9*; M1 ag: -0.77; M1 antag conf: 479*; mGluR4 antag: 211

What do the screens show for `CC(=O)c1sc2ccccc2c1OC(=O)c1ccccc1F`?
BAP1 inh: inactive

Results for O=C(c1ccccc1F)N1CCN(c2cccc(C(F)(F)F)c2)CC1 ?
JNK3 blocker: -5; HEK293 NFkB inh: 29; Her2 expr inh: 74; BAP1 inh: inactive; M1 antagonist: -2.9*; M1 ag: 0.028; M1 antag conf: 566; mGluR4 antag: 258

Results for O=C(CN1CCCC1)Nc1ccc(NC(=O)Nc2ccccc2Cl)cc1 ?
JNK3 blocker: -3; HEK293 NFkB inh: 0; Her2 expr inh: 77; BAP1 inh: inactive; M1 antagonist: -1.7*; M1 ag: -0.25; M1 antag conf: 580; mGluR4 antag: 277

What do the screens show for `CCN(CC)Cc1cc(C(C)=O)ccc1OCC(C)C`?
JNK3 blocker: -7; Her2 expr inh: 96; BAP1 inh: inactive; M1 antagonist: -0.32; M1 ag: -0.38

Results for O=C(Nc1cc(NC(=O)C2CCCCC2)cc(-c2nc3ccccc3[nH]2)c1)C1CCCCC1 ?
BAP1 inh: inactive

What do the screens show for `Cc1ccc(S(=O)(=O)N2CCC(C(=O)N3CCC[C@H]3C(=O)NCc3ccco3)CC2)cc1`?
JNK3 blocker: 4; HEK293 NFkB inh: 10; Her2 expr inh: 108; BAP1 inh: inactive; M1 antagonist: -2.2*; M1 ag: -0.18; M1 antag conf: 555*; mGluR4 antag: 210

Results for Cc1ccc(S(=O)(=O)N=C(Nc2ccccc2)c2ccccc2C)cc1 ?
BAP1 inh: inactive

Results for COc1ccc(NC(=O)C2CCN(C(=O)c3ccccc3)CC2)c(OC)c1 ?
JNK3 blocker: -4; HEK293 NFkB inh: -1; Her2 expr inh: 70; BAP1 inh: inactive; M1 antagonist: -0.57; M1 ag: -0.0069

Results for CCS(=O)(=O)N1CCN(CC2CC3C=CC2C3)CC1 (configuration not stated) ?
Her2 expr inh: 90

How did Cc1ccc(C(C)C)c(OCc2nc(-c3nonc3N)no2)c1 do in these assays?
JNK3 blocker: -2; HEK293 NFkB inh: -7; Her2 expr inh: 96; BAP1 inh: inactive; M1 antagonist: -2.4*; M1 ag: -1.8; M1 antag conf: 566; mGluR4 antag: 256

What do the screens show for `Nc1cccc2c1C(=O)c1ccc(NC(=O)c3ccccc3)cc1C2=O`?
BAP1 inh: inactive

What do the screens show for `CN(C)C(CNC(=O)c1cccc(S(=O)(=O)N2CC3(C)CC2CC(C)(C)C3)c1)c1ccco1` (configuration not stated)?
JNK3 blocker: -5; HEK293 NFkB inh: 18; Her2 expr inh: 88; BAP1 inh: inactive; M1 antagonist: -3.3*; M1 ag: 0.05; M1 antag conf: 517*; mGluR4 antag: 159

Results for COc1ccc(CCNC(=O)C2CCN(Cc3nc(-c4ccccc4C)oc3C)CC2)cc1OC ?
JNK3 blocker: 3; HEK293 NFkB inh: 6; Her2 expr inh: 80; BAP1 inh: inactive; M1 antagonist: 0.28; M1 ag: 0.25

How did CC(OC(=O)C1CCN(S(=O)(=O)c2ccccc2)CC1)C(=O)Nc1ncc(Cl)cc1Cl (configuration not stated) do in these assays?
JNK3 blocker: -1; HEK293 NFkB inh: 20; Her2 expr inh: 95; BAP1 inh: inactive; M1 antagonist: -1.3*; M1 ag: -1.7; M1 antag conf: 668; mGluR4 antag: 250

How did CCN(CC)S(=O)(=O)c1cccc(C(=O)Nc2ccc(C(=O)O)cc2)c1 do in these assays?
BAP1 inh: inactive

Results for CC(=O)c1ccccc1OCC(O)CN1CCN(C(c2ccccc2)c2ccccc2)CC1 (configuration not stated) ?
JNK3 blocker: -5; HEK293 NFkB inh: 4; Her2 expr inh: 40; BAP1 inh: inactive; M1 antagonist: -7.9*; M1 ag: 1.2; M1 antag conf: 133*; mGluR4 antag: 231

What do the screens show for `CCn1cc(C(=O)NCCCN2CC(C)CC(C)C2)c2cc(OC)c(OC)cc2c1=O` (configuration not stated)?
HEK293 NFkB inh: 3; Her2 expr inh: 120; M1 antagonist: -1.8*; M1 ag: -0.65; M1 antag conf: 595; mGluR4 antag: 196

What do the screens show for `COc1ccc(CCN2C(=O)CC(Sc3ncccc3C(=O)O)C2=O)cc1OC` (configuration not stated)?
HEK293 NFkB inh: -2; Her2 expr inh: 75; BAP1 inh: inactive; M1 antagonist: -2.4*; M1 ag: 0.37; M1 antag conf: 716; mGluR4 antag: 180
